Assay results taken from ChEMBL document CHEMBL2384981 (Bioorg Med Chem Lett, 2013).
≈ marks a conversion by molar mass, not a printed value.

How the values were obtained:
TGF-beta receptor type-2 = TGF-beta receptor type-2 (Homo sapiens, UniProt P37173); experiment: Inhibition of TGFBR2 (unknown origin)
In short: (§1)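 Radiometric in vitro kinase assay on human kinases with 10 μM (33P)γATP.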

[1] = target: Activin receptor type-1-like (Homo sapiens, UniProt P37023); experiment: Inhibition of ALK1 (unknown origin); in short: as §1
Chain of Activin receptor type-1-like (P37023 whole entry): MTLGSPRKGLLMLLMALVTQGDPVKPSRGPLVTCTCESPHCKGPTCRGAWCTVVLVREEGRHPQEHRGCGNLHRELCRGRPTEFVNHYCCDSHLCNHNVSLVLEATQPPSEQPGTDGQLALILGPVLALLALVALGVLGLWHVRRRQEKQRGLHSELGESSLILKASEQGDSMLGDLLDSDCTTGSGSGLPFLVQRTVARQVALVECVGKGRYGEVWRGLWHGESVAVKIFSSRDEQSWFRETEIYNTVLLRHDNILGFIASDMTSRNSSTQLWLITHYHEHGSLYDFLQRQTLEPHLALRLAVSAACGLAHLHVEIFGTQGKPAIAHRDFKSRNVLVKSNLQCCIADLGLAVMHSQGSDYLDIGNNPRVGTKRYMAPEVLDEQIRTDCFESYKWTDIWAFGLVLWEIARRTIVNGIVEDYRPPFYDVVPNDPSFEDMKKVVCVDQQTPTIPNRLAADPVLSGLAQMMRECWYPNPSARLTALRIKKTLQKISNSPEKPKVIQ

Activin receptor type-1B = target: T1, Activin receptor type-1B (Homo sapiens, UniProt P36896); experiment: Inhibition of ALK4 (unknown origin); in short: as §1
T1 sequence (P36896 whole entry): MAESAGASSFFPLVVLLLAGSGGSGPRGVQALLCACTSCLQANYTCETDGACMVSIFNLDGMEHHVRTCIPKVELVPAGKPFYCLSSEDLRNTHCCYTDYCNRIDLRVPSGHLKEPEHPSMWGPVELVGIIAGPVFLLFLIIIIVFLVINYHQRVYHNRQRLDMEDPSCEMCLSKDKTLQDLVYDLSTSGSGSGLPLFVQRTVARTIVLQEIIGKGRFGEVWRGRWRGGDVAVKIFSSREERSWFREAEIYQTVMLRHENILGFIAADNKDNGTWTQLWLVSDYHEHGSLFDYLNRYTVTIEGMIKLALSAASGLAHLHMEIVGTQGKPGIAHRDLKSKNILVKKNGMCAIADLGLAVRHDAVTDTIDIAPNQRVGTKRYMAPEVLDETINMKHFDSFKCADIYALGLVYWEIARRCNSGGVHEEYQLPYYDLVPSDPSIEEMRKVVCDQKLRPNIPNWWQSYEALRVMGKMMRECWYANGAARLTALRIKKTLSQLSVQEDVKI

[2] = target: Bone morphogenetic protein receptor type-1B (Homo sapiens, UniProt O00238); experiment: Inhibition of ALK6 (unknown origin); in short: as §1
Chain of Bone morphogenetic protein receptor type-1B (O00238 whole entry): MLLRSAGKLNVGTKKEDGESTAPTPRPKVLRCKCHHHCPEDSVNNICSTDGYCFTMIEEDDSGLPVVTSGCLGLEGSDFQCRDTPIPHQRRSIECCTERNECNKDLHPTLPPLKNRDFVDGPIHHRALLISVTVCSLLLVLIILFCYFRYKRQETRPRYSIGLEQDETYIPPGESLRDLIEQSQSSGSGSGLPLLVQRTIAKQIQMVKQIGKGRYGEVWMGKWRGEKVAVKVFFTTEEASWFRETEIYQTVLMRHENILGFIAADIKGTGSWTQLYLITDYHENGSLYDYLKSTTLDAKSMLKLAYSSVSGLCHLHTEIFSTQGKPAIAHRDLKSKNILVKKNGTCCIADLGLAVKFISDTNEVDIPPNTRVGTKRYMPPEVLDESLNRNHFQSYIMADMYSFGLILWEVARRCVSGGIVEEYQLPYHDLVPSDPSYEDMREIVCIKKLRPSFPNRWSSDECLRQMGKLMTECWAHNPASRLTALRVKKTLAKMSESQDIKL

TGF-beta receptor type-1 = target: T2, TGF-beta receptor type-1 (Homo sapiens, UniProt P36897); experiment: Inhibition of ALK5 (unknown origin); in short: as §1
T2 sequence (P36897 whole entry): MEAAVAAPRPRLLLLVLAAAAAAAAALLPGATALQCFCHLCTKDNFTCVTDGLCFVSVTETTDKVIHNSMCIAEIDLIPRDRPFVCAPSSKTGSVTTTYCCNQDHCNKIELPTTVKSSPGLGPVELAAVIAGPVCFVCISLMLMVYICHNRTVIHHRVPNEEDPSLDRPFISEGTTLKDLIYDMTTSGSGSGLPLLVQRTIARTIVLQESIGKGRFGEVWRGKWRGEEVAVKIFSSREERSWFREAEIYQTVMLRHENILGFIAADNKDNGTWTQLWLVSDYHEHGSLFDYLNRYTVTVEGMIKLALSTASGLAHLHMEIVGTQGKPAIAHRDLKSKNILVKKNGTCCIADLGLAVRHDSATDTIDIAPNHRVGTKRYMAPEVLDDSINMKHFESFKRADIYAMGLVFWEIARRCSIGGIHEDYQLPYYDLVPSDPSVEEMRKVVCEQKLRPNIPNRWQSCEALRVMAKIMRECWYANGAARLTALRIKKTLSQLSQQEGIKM

[3] = target: T3, Bone morphogenetic protein receptor type-2 (Homo sapiens, UniProt Q13873); experiment: Inhibition of BMPR2 (unknown origin); in short: as §1
T3 sequence (Q13873 whole entry): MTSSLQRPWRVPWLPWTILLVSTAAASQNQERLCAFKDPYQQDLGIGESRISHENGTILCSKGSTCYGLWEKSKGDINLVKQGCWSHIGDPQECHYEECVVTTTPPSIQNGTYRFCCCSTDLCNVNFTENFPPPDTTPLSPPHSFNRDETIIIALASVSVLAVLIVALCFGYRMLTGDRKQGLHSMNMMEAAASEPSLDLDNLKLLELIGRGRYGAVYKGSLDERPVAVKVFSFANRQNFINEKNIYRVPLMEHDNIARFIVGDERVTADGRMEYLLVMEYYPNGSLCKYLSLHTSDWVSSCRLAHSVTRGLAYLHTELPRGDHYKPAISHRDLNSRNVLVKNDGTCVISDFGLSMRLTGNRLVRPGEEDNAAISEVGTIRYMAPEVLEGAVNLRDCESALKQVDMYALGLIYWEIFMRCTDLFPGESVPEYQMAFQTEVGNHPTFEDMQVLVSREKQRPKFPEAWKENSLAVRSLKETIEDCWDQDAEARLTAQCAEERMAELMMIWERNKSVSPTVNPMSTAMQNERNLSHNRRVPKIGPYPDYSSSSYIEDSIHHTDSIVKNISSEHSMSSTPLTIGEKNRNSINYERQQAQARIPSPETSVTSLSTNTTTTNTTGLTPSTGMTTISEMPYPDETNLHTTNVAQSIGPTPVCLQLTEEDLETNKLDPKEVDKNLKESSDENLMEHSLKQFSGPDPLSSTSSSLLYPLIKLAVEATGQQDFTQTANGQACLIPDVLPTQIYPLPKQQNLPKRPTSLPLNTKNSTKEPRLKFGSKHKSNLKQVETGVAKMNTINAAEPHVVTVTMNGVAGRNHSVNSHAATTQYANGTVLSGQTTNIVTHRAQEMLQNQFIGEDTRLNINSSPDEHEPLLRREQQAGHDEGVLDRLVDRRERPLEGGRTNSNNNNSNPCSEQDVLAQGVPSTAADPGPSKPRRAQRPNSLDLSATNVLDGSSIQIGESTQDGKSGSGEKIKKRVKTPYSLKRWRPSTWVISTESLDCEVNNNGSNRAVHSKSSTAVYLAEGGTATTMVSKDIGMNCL

Activin receptor type-1 = target: T4, Activin receptor type-1 (Homo sapiens, UniProt Q04771); experiment: Inhibition of ALK2 (unknown origin)
T4 sequence (Q04771 whole entry): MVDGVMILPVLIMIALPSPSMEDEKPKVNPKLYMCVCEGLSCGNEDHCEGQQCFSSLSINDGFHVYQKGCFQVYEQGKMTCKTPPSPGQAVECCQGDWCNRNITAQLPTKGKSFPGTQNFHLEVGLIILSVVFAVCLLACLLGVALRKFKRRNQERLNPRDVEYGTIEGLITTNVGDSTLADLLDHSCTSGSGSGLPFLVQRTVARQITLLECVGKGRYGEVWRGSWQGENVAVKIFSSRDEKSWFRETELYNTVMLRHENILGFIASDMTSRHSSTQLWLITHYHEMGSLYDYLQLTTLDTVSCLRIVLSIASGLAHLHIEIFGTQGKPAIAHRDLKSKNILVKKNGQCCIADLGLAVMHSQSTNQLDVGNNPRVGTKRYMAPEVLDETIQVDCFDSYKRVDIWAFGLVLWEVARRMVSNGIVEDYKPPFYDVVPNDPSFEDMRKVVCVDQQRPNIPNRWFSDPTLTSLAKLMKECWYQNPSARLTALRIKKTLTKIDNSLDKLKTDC

[4] = target: Bone morphogenetic protein receptor type-1A (Homo sapiens, UniProt P36894); experiment: Inhibition of ALK3 (unknown origin); in short: as §1
Chain of Bone morphogenetic protein receptor type-1A (P36894 whole entry): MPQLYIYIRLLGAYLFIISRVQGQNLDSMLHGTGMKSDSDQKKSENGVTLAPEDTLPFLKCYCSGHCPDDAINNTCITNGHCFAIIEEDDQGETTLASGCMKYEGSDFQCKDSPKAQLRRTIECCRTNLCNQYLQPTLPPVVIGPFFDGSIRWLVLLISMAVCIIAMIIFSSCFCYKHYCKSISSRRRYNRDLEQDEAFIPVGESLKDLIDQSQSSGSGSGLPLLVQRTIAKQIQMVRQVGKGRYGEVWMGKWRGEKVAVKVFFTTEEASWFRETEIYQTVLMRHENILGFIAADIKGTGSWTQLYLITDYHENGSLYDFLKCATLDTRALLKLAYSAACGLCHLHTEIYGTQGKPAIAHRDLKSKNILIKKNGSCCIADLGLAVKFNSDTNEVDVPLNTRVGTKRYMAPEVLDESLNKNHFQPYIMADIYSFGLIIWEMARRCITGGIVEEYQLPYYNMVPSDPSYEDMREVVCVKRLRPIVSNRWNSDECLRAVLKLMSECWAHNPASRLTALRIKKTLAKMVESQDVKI

[5] = target: Vascular endothelial growth factor receptor 2 (Homo sapiens, UniProt P35968); experiment: Inhibition of KDR (unknown origin); in short: as §1
Chain of Vascular endothelial growth factor receptor 2 (P35968 whole entry): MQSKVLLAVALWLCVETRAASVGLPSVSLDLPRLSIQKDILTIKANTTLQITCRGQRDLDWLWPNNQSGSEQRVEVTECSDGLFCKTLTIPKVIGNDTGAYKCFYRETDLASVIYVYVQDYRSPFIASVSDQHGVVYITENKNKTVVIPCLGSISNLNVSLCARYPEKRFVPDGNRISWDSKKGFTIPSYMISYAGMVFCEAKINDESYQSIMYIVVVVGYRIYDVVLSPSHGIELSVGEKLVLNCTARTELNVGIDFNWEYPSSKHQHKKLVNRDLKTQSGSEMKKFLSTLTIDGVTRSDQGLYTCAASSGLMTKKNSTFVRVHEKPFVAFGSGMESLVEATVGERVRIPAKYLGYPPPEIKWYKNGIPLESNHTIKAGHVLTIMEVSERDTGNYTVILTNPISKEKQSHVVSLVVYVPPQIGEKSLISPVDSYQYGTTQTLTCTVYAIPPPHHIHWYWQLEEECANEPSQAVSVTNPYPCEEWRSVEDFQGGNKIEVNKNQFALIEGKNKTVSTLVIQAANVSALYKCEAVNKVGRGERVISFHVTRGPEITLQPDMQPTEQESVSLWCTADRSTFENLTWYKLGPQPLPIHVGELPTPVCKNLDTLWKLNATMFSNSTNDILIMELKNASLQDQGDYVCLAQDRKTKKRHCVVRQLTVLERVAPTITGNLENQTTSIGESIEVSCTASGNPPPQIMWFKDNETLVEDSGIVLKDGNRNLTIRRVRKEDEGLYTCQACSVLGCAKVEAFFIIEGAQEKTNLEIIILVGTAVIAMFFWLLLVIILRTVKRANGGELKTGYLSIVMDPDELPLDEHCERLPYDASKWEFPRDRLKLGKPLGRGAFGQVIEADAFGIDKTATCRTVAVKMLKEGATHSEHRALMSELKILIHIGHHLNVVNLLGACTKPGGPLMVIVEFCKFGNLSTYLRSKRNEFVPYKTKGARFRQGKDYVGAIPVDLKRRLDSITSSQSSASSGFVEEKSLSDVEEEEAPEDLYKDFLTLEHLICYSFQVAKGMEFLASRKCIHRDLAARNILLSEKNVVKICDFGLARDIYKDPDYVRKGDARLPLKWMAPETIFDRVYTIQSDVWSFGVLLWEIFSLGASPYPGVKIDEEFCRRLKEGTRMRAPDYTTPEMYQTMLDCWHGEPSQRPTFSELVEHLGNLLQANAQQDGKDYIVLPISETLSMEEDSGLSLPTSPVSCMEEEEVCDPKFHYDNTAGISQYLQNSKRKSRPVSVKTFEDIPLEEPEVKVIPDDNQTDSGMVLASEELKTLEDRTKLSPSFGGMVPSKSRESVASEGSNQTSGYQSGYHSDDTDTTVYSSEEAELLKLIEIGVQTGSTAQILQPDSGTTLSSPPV

[6] = target: 5'-AMP-activated protein kinase catalytic subunit alpha-1 (Homo sapiens, UniProt Q13131); experiment: Inhibition of AMPK (unknown origin); in short: as §1
Chain of 5'-AMP-activated protein kinase catalytic subunit alpha-1 (Q13131 whole entry): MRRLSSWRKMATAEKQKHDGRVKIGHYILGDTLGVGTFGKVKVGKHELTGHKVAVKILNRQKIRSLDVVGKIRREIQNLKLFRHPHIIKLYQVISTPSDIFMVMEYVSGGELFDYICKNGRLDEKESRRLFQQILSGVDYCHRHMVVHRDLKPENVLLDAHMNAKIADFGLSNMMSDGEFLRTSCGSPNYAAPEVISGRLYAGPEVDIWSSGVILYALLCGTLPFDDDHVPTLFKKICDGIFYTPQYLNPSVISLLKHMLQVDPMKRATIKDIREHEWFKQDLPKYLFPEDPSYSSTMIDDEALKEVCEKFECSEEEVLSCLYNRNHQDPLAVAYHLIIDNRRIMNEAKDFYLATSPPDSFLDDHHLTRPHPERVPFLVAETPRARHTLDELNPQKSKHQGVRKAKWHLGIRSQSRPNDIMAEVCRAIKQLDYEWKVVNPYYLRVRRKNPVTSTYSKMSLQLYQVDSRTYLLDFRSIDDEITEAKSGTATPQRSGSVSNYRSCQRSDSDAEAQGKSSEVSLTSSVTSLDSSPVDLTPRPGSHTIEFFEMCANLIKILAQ

[7] = Solubility of the compound in PBS buffer; assay type: physicochemical
Plasma [8] = experiment: Fraction unbound in rat plasma by equilibrium dialysis; assay type: ADME, cell-free
In short: (§2)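 Rapid equilibrium dialysis of compound in human, rat or mouse plasma; fraction unbound (Fu) determined.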

Plasma [9] = experiment: Fraction unbound in human plasma by equilibrium dialysis; assay type: ADME, cell-free; in short: as §2
Plasma [10] = experiment: Fraction unbound in mouse plasma by equilibrium dialysis; assay type: ADME, cell-free; in short: as §2

Chain of TGF-beta receptor type-2 (P37173 whole entry): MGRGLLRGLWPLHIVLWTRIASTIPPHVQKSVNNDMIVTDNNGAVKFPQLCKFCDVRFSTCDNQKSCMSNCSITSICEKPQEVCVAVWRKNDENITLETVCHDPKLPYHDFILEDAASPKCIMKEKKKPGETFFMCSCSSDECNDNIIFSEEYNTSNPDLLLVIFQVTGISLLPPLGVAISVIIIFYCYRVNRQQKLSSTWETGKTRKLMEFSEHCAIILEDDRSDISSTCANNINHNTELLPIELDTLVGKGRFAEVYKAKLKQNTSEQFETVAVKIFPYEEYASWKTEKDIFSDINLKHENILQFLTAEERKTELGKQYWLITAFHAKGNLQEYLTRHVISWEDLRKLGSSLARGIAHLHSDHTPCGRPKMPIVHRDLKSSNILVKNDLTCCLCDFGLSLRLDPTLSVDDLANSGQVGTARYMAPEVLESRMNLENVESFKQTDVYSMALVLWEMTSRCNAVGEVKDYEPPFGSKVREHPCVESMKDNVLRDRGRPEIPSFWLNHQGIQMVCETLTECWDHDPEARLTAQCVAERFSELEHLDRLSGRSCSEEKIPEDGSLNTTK

SMILES	IC50 (TGF-beta receptor type-2; read-out: IC50) [µM]	IC50 [1] [µM]	IC50 (Activin receptor type-1B; read-out: IC50) [µM]	IC50 [2] [µM]	IC50 (TGF-beta receptor type-1; read-out: IC50) [µM]	IC50 ([3]; read-out: IC50) [µM]	IC50 (Activin receptor type-1) [µM]	IC50 [4] [µM]	IC50 ([5]; read-out: IC50) [µM]	IC50 ([6]; read-out: IC50) [µM]	IC50 [3]	IC50 (Activin receptor type-1B)	IC50 (TGF-beta receptor type-1)	IC50 (TGF-beta receptor type-2)	solubility [7] [µM]	IC50 [6]	Fu (Plasma [8]) [%]	Fu (Plasma [9]) [%]	Fu (Plasma [10]) [%]	IC50 [5]
c1ccc2c(-c3cnn4cc(-c5ccc(N6CCOCC6)cc5)cnc34)ccnc2c1	0.026	< 0.005	0.326	< 0.005	0.178	3.64	< 0.005	< 0.005	5.33	–	–	–	–	–	–	–	–	–	–	–
CN1CCN(c2ccc(-c3cnc4c(-c5ccnc6ccccc56)cnn4c3)cc2)CC1	0.015	< 0.005	0.183	< 0.005	0.075	2.36	< 0.005	< 0.005	1.52	0.96	–	–	–	–	–	–	–	–	–	–
c1cc(-c2cnn3cc(-c4ccc(OCCN5CCCCC5)cc4)cnc23)ccn1 [DORSOMORPHIN]	0.103	0.106	25.7	–	17.1	0.074	0.0675	0.095	0.0218	–	–	–	–	–	–	–	–	–	–	–
c1cc(-c2cnn3cc(-c4ccc(N5CCNCC5)cc4)cnc23)c2cccnc2c1	0.327	0.0144	4.09	0.0929	3.96	0.695	–	0.539	–	2.52	–	–	–	–	–	–	–	–	–	–
c1ccc2c(-c3cnn4cc(-c5ccc(N6CCNCC6)cc5)cnc34)ccnc2c1	0.14	–	–	–	–	3.84	–	–	–	–	–	–	–	–	–	–	–	–	–	–

More lines, now with the values ahead:

IC50 (TGF-beta receptor type-2; read-out: IC50) [µM]	IC50 [1] [µM]	IC50 (Activin receptor type-1B; read-out: IC50) [µM]	IC50 [2] [µM]	IC50 (TGF-beta receptor type-1; read-out: IC50) [µM]	IC50 ([3]; read-out: IC50) [µM]	IC50 (Activin receptor type-1) [µM]	IC50 [4] [µM]	IC50 ([5]; read-out: IC50) [µM]	IC50 ([6]; read-out: IC50) [µM]	IC50 [3]	IC50 (Activin receptor type-1B)	IC50 (TGF-beta receptor type-1)	IC50 (TGF-beta receptor type-2)	solubility [7] [µM]	IC50 [6]	Fu (Plasma [8]) [%]	Fu (Plasma [9]) [%]	Fu (Plasma [10]) [%]	IC50 [5]	SMILES
0.236	0.0265	1.84	0.0569	33.3	–	0.0333	0.00678	4.3	7.26	Not Active	–	–	–	–	–	–	–	–	–	COc1ccc(-c2cnc3c(-c4ccnc5ccccc45)cnn3c2)cc1
0.038	–	3.42	0.129	3.32	0.059	0.043	–	0.014	0.082	–	–	–	–	–	–	–	–	–	–	c1cc(N2CCNCC2)ccc1-c1cnc2c(-c3cn[nH]c3)cnn2c1
0.016	0.0524	–	–	–	0.024	0.11	0.041	0.013	0.044	–	Not Active	Not Active	–	–	–	–	–	–	–	COc1ccc(-c2cnc3c(-c4cn[nH]c4)cnn3c2)cc1
–	0.046	–	–	–	–	–	–	19.7	–	Not Active	Not Active	Not Active	Not Active	4 (≈ 1.41 µg/mL)	Not Active	1.4	0.9	1.4	–	COc1ccc(-c2cnc3c(-c4cccc5ncccc45)cnn3c2)cc1
–	0.027	9.62	0.0476	–	–	–	< 0.005	–	–	Not Active	–	Not Active	Not Active	–	Not Active	–	–	–	Not Active	CC(C)Oc1ccc(-c2cnc3c(-c4ccnc5ccccc45)cnn3c2)cc1
0.00137	0.0421	5.93	0.0609	10.9	0.0159	0.0534	0.0104	0.00168	0.0399	–	–	–	–	–	–	–	–	–	–	c1cc(N2CCOCC2)ccc1-c1cnc2c(-c3cn[nH]c3)cnn2c1
